According to publication PMC9321963 (Birth Defects Research, 2022):
Several values for one entry are separate records, joined by “and”; a condition that tells them apart may be missing. Equal entries are not always repeated.

Legend:
[1] = Toxicokinetics, rat DRF EFD study; assay type: in vivo; settings: for AUC(0-t) / Cmax / Tmax: female, Sprague-Dawley (Crl:CD SD), rat, plasma, po, 60 mg/kg/day, rat DRF EFD, 60 mg/kg/day oral; for Cmax: C max; for Tmax: T max
[2] = Toxicokinetics, rabbit DRF EFD study; settings: female, in vivo
[3] = Toxicokinetics, rabbit main EFD study; settings: female, in vivo
pregnant rats [4] = experiment: Rat DRF embryofetal developmental toxicity study; assay type: in vivo; settings: rat DRF EFD
pregnant rats [5] = experiment: Rat investigative embryofetal developmental toxicity study; assay type: in vivo; settings: rat investigative EFD; for mean maternal body weight gain, % of controls: dosing and post dose periods
Summary of the method: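 Crl:OFA SD naïve time-mated females, 25 per group (plug day = GD0), under GLP and ICH S5(R2). Oral daily doses of 20, 40 or 60 mg/kg/day were given GD6–GD17; an extra 60 mg/kg/day group was dosed only GD8–GD11 (diaphragm formation). Suspension vehicle: 20% w/w Kolliphor HS 15 / 50% w/w PEG 400 in water. CO2 euthanasia and necropsy on GD21. Maternal endpoints were recorded, plus fetal weight, external and visceral exams.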

pregnant rabbits = experiment: Rabbit EFD studies; assay type: in vivo
PI3Kγ = PI3Kγ (Homo sapiens, UniProt P48736); experiment: ADP-Glo Kinase Assay, PI3Kγ; assay type: biochemical
PI4Kβ = PI4Kβ (Homo sapiens, UniProt Q9UBF8); settings: chemoproteomic profiling, ref Paquet et al., [2017]; cited from earlier work
[6] = 60 mg/kg/day, only dosed GD8 to GD11

PI3Kγ, sequence (P48736 whole entry): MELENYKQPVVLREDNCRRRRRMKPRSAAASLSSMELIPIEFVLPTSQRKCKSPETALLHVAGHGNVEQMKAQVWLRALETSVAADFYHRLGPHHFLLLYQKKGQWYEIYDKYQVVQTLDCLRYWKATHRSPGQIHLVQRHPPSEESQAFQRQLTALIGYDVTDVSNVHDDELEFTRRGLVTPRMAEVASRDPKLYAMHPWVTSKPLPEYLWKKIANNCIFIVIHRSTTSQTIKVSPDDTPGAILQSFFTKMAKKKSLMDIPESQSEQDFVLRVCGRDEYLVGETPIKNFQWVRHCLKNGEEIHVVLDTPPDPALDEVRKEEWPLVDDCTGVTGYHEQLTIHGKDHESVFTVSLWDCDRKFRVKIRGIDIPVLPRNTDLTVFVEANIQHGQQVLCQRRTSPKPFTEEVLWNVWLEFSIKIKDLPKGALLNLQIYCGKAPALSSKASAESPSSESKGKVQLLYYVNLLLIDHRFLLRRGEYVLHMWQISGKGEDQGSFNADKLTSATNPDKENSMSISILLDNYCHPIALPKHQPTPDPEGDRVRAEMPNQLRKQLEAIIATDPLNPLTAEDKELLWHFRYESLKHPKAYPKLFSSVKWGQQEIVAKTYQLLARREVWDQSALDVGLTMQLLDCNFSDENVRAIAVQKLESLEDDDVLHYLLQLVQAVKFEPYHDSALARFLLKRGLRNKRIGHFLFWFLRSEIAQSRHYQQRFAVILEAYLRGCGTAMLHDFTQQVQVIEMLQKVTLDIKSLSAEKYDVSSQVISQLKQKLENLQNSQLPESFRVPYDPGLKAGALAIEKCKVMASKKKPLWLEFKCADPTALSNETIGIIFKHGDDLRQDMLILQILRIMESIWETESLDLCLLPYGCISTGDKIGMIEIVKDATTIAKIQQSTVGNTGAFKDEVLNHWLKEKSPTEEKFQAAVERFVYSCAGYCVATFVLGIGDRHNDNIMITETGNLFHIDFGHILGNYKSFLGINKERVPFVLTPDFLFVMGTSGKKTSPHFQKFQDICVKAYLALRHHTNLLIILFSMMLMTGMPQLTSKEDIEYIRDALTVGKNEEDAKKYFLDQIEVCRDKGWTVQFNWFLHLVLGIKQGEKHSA
PI4Kβ, sequence (Q9UBF8 whole entry): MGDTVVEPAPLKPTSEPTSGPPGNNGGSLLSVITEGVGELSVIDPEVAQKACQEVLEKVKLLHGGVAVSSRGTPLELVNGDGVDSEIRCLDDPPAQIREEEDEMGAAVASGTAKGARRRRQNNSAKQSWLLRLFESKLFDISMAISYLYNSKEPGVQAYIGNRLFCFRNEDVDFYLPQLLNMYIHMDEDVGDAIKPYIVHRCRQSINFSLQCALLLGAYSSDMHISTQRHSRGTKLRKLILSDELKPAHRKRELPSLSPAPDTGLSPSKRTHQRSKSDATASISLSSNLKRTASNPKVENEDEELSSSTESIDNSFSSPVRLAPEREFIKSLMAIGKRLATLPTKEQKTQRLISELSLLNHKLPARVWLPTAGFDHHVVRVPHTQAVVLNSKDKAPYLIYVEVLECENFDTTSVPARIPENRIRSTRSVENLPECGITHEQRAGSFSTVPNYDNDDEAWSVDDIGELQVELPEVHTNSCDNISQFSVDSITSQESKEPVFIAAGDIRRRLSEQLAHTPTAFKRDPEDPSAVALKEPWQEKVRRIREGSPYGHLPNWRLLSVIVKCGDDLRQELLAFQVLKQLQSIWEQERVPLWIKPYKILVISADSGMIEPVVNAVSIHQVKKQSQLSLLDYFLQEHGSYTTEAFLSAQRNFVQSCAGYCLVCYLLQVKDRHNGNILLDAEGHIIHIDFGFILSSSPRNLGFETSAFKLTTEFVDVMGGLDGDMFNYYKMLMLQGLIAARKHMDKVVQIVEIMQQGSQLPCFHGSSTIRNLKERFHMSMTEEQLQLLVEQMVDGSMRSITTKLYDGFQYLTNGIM

## CS(=O)(=O)c1ccc(-c2cnc(N)c(-c3ccc(C(F)(F)F)nc3)c2)cc1 [MMV390048]
[1]; across rat EFD in vivo studies
  maximum concentrations achieved in vivo, free: 8 µM
[1]; GD6
  AUC(0-t): 229000 ng·h/mL
  Cmax: 15600 ng/mL
  Tmax: 8 h
[1]; GD17
  AUC(0-t): 361000 ng·h/mL
  Cmax: 21300 ng/mL
  Tmax: 4 h
[1]; rat DRF EFD KIT, GD17, 60 mg/kg, 4 hr post dose
  Maximum exposure (free): 8 μM/L
[2]; 1 mg/kg/day
  AUC(0-t): 3750 ng·h/mL
  Cmax: 267 ng/mL
  Tmax: 2 h
[2]; 3 mg/kg/day
  AUC(0-t): 14900 ng·h/mL
  Cmax: 857 ng/mL
  Tmax: 4 h
[2]; 10 mg/kg/day
  AUC(0-t): 64500 ng·h/mL
  Cmax: 3790 ng/mL
  Tmax: 4 h
[3]; 1 mg/kg/day
  AUC(0-t): 4090 ng·h/mL
  Cmax: 250 ng/mL
  Tmax: 4 h
[3]; 3 mg/kg/day
  AUC(0-t): 13600 ng·h/mL
  Cmax: 894 ng/mL
  Tmax: 2 h
[3]; 10 mg/kg/day
  AUC(0-t): 53300 ng·h/mL
  Cmax: 3410 ng/mL
  Tmax: 2 h
Pregnant rats [4]; 3 mg/kg/day GD6-GD17
  Female with viable fetuses: 8/8
  Postimplantation loss (%): 5.1%
Pregnant rats [4]; 10 mg/kg/day GD6-GD17
  Female with viable fetuses: 8/8
  Fetal BW % from CTL: −2%
  Postimplantation loss (%): 1.7%
Pregnant rats [4]; 30 mg/kg/day GD6-GD17
  Female with viable fetuses: 7/7
  Fetal BW % from CTL: −5%
  Heart VSD, fetuses with malformation/total fetuses examined: 1/43
  Heart VSD, litters with malformation/total litters examined: 1/7
  Postimplantation loss (%): 5.9%
Pregnant rats [4]; 60 mg/kg/day
  Treatment‐related skeletal malformations: fused rib, short rib, split sternebra, and fused cervical arch
  VSD, number of fetuses: 3 fetuses
  VSD, number of litters: 3 litters
  hernia of the diaphragm, number of fetuses: 12 fetuses
  hernia of the diaphragm, number of litters: 3 litters
Pregnant rats [4]; 60 mg/kg/day GD6-GD17
  Blood vessels IAA, fetuses with malformation/total fetuses examined: 1/40
  Blood vessels IAA, litters with malformation/total litters examined: 1/8
  Female with viable fetuses: 8/8
  Fetal BW % from CTL: −16%
  Heart VSD, fetuses with malformation/total fetuses examined: 7/40
  Heart VSD, litters with malformation/total litters examined: 3/8
  Hernias, fetuses with malformation/total fetuses examined: 12/40
  Hernias, litters with malformation/total litters examined: 3/8
  Postimplantation loss (%): 21.9%
Pregnant rats [4]; 60 mg/kg/day, 14 in the control group
  litter size: 10.6
Pregnant rats [5]
  NOAEL for developmental toxicity: not established
Pregnant rats [5]; 20 mg/kg/day GD6-GD17
  Blood vessels AARS, fetuses with malformation/total fetuses examined: 2/280
  Blood vessels AARS, litters with malformation/total litters examined: 2/24
  Blood vessels ADA, fetuses with malformation/total fetuses examined: 4/280
  Blood vessels ADA, litters with malformation/total litters examined: 3/24
  Blood vessels IAA, fetuses with malformation/total fetuses examined: 2/280
  Blood vessels IAA, litters with malformation/total litters examined: 2/24
  Blood vessels NPT, fetuses with malformation/total fetuses examined: 1/280
  Blood vessels NPT, litters with malformation/total litters examined: 1/24
  Edema, fetuses with malformation/total fetuses examined: 1/280
  Edema, litters with malformation/total litters examined: 1/24
  Female with viable fetuses: 24/24
  Fetal BW % from CTL: −10%
  Heart VSD, fetuses with malformation/total fetuses examined: 1/280
  Heart VSD, litters with malformation/total litters examined: 1/24
  Hernias, fetuses with malformation/total fetuses examined: 35/280
  Hernias, litters with malformation/total litters examined: 16/24
  Postimplantation loss (%): 9.6%
Pregnant rats [5]; 40 mg/kg/day
  females with no viable fetuses, number: 6 females
  mean maternal body weight gain, % of controls: 41 % of controls
Pregnant rats [5]; 40 mg/kg/day GD6-GD17
  Blood vessels AARS, fetuses with malformation/total fetuses examined: 8/97
  Blood vessels AARS, litters with malformation/total litters examined: 8/16
  Blood vessels ADA, fetuses with malformation/total fetuses examined: 9/97
  Blood vessels ADA, litters with malformation/total litters examined: 7/16
  Blood vessels IAA, fetuses with malformation/total fetuses examined: 4/97
  Blood vessels IAA, litters with malformation/total litters examined: 4/16
  Blood vessels NPT, fetuses with malformation/total fetuses examined: 9/97
  Blood vessels NPT, litters with malformation/total litters examined: 6/16
  Edema, fetuses with malformation/total fetuses examined: 1/97
  Edema, litters with malformation/total litters examined: 1/16
  Female with viable fetuses: 16/22
  Fetal BW % from CTL: −24%
  Heart Thick VW, fetuses with malformation/total fetuses examined: 1/97
  Heart Thick VW, litters with malformation/total litters examined: 1/16
  Heart VSD, fetuses with malformation/total fetuses examined: 21/97
  Heart VSD, litters with malformation/total litters examined: 8/16
  Hernias, fetuses with malformation/total fetuses examined: 63/97
  Hernias, litters with malformation/total litters examined: 15/16
  Postimplantation loss (%): 66.45%
Pregnant rats [5]; 60 mg/kg/day
  females with no viable fetuses, number: 11 females
  mean maternal body weight gain, % of controls: 49 % of controls
Pregnant rats [5]; [6]
  Blood vessels AARS, fetuses with malformation/total fetuses examined: 12/65
  Blood vessels AARS, litters with malformation/total litters examined: 12/14
  Blood vessels ADA, fetuses with malformation/total fetuses examined: 10/65
  Blood vessels ADA, litters with malformation/total litters examined: 6/14
  Blood vessels IAA, fetuses with malformation/total fetuses examined: 1/65
  Blood vessels IAA, litters with malformation/total litters examined: 1/14
  Blood vessels NPT, fetuses with malformation/total fetuses examined: 10/65
  Blood vessels NPT, litters with malformation/total litters examined: 6/14
  Edema, fetuses with malformation/total fetuses examined: 2/65
  Edema, litters with malformation/total litters examined: 1/14
  Female with viable fetuses: 14/25
  Fetal BW % from CTL: −26%
  Heart Thick VW, fetuses with malformation/total fetuses examined: 3/65
  Heart Thick VW, litters with malformation/total litters examined: 3/14
  Hernias, fetuses with malformation/total fetuses examined: 31/65
  Hernias, litters with malformation/total litters examined: 11/14
  Postimplantation loss (%): 79.22% and 79.2%
Pregnant rabbits
  embryofetal developmental toxicity signals: no signals of concern
PI3Kγ
  IC50: 4.3 µM
PI4Kβ
  binding to human PI4Kβ: no binding
